For test [1], the target named is T1, S100P (Homo sapiens, UniProt P25815).
T1 sequence (P25815 1-95): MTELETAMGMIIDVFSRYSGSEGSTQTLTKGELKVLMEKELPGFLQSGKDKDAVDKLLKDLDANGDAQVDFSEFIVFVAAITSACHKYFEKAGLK
The experiment in a line: ITC titration of TRTK12 peptides with S100P. The following applies: for ΔCp, exp: heat capacity change upon binding, slope of ΔHcal vs temperature, ITC. The format is binding.

Test [2] concerns the target T2, S100B (Homo sapiens, UniProt P04271).
T2 sequence (P04271 2-92 limits assumed): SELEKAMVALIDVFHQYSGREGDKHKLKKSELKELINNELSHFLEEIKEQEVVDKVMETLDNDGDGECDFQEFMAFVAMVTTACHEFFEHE
The test can be described thus: Acrylamide dynamic quenching of peptide Trp in S100B complex. The format is binding. The following applies: Stern-Volmer constant. The method in brief:
(§1)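 Trp quenching was run on 4–8 μM peptide with or without saturating S100 protein, in binding buffer (20 mM Tris, 0.2 mM EDTA, 1 mM TCEP, pH 7.5) containing 5 mM CaCl2 or 5 mM EDTA. Acrylamide was titrated to about 0.6 M final. Intensities were dilution-corrected, fitted to a modified Stern-Volmer equation with a static term, and averages reported.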

The target in test [3] is T3, S100A2 (Homo sapiens, UniProt P29034). The test can be described thus: Acrylamide dynamic quenching of peptide Trp in S100A2 complex. Type of test: binding. The following applies: Stern-Volmer constant. The method in brief: as §1
The target of test [4] is T3, S100A2. The experiment in a line: ITC titration of TRTK12 peptides with S100A2. The following applies: heat capacity change upon binding, slope of ΔHcal vs temperature.
For test [5], the target named is T1, S100P. The experiment in a line: Steady-state emission fluorescence titration with S100P. The format is binding. The following applies: Trp emission.
For test [6], the target named is T2, S100B. The test can be described thus: ITC titration of TRTK12 peptides with S100B. The format is binding.
[7] abbreviates: ITC fit, Equation 1, 5 mM CaCl2.

SMILES strings stand for the structures.

Consider 6 molecules from PMC3839042 (Biochemistry, 2013).

T3 sequence (P29034 whole entry): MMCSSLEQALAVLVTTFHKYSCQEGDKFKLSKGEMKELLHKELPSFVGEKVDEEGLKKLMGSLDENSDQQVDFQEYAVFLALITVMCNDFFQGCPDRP

As to `CC[C@H](C)[C@H](NC(=O)[C@H](CCCCN)NC(=O)[C@@H](NC(=O)[C@H](CCCNC(=N)N)NC(=O)[C@@H](NC(C)=O)[C@@H](C)O)[C@@H](C)O)C(=O)N[C@@H](CC(=O)O)C(=O)N[C@@H](Cc1c[nH]c2ccccc12)C(=O)N[C@@H](CC(N)=O)C(=O)N[C@@H](CCCCN)C(=O)N[C@@H](C)C(=O)N[C@@H](CC(C)C)C(=O)N[C@@H](CO)C(N)=O` [TRTKM10], at S100P [1], the “ΔCp, exp” value is reported as −1.3 ± 0.1 kJ·mol^−1·K^−1. Moreover, the “S100B+Peptide KSV” value at S100B [2] (saturating S100B, 5 mM CaCl2) turned out to be 7.5 ± 0.1 M⁻¹.

Take `CC[C@H](C)[C@H](NC(=O)[C@H](CCCCN)NC(=O)[C@@H](NC(=O)[C@H](CCCNC(=N)N)NC(=O)[C@@H](NC(C)=O)[C@@H](C)O)[C@@H](C)O)C(=O)N[C@@H](C)C(=O)N[C@@H](Cc1c[nH]c2ccccc12)C(=O)N[C@@H](CC(N)=O)C(=O)N[C@@H](CCCCN)C(=O)N[C@H](C(=O)N[C@@H](CC(C)C)C(=O)N[C@@H](CO)C(N)=O)[C@@H](C)CC` [TRTKM6]: the “ΔCp, exp” value on S100P [1] is given as −0.9 ± 0.1 kJ·mol^−1·K^−1; on S100A2 [4] it was −0.7 ± 0.1 kJ·mol^−1·K^−1. The “S100B+Peptide KSV” value at S100B [2] (in the presence of 150mM NaCl) is given as 3.7 ± 0.1 ^a M^−1. Further, on S100A2 [3] (in the presence of 150mM NaCl), the “S100A2+Peptide KSV” value is on record as 4.7 ± 0.1 ^a M^−1. Besides, the “changes in the emission fluorescence intensity of the tryptophan upon peptide binding or dissociation” value (“changes” for short) on S100P [5] was “no observable changes”.

In the case of `CC[C@H](C)[C@H](NC(=O)[C@H](CCCCN)NC(=O)[C@H](CC(N)=O)NC(=O)[C@H](Cc1c[nH]c2ccccc12)NC(=O)[C@H](CC(=O)O)NC(=O)[C@@H](NC(=O)[C@H](CCCCN)NC(=O)[C@@H](NC(=O)[C@H](CCCNC(=N)N)NC(=O)[C@@H](NC(C)=O)[C@@H](C)O)[C@@H](C)O)[C@@H](C)CC)C(=O)N[C@@H](C)C(=O)N[C@@H](CO)C(N)=O` [TRTKM11], the “stoichiometry n (peptides per S100P dimer)” value at S100P [1] (setting [7]) stood at 1. In addition, the results for the “ΔCp, exp” value on S100P [1] and at S100A2 [4] were −1.8 ± 0.1 kJ·mol^−1·K^−1 and −1.6 ± 0.1 kJ·mol^−1·K^−1, respectively. At S100B [2] (saturating S100B, 5 mM CaCl2), the “S100B+Peptide KSV” value was found to be 7.2 ± 0.1 M⁻¹. Further, the “S100A2+Peptide KSV” value on S100A2 [3] (5 mM CaCl2) was 8.7 ± 0.2 M⁻¹. In addition, at S100B [6] (setting [7]), the “stoichiometry n (peptides per S100B dimer)” value is 1.

On to `CC[C@H](C)[C@H](NC(=O)[C@H](CCCCN)NC(=O)[C@H](CC(N)=O)NC(=O)[C@H](Cc1c[nH]c2ccccc12)NC(=O)[C@H](CC(=O)O)NC(=O)[C@H](C)NC(=O)[C@H](CCCCN)NC(=O)[C@@H](NC(=O)[C@H](CCCNC(=N)N)NC(=O)[C@@H](NC(C)=O)[C@@H](C)O)[C@@H](C)O)C(=O)N[C@@H](CC(C)C)C(=O)N[C@@H](CO)C(N)=O` [TRTKM5], for which the “ΔCp, exp” value at S100P [1] is listed as −1.2 ± 0.1 kJ·mol^−1·K^−1; at S100A2 [4], −0.9 ± 0.1 kJ·mol^−1·K^−1. Moreover, the “S100B+Peptide KSV” value at S100B [2] (saturating S100B, 5 mM CaCl2) stood at 2.8 ± 0.1 M⁻¹. For the same molecule, the “S100A2+Peptide KSV” value on S100A2 [3] (5 mM CaCl2) was 8.9 ± 0.2 M⁻¹. Also, the “changes” value at S100P [5] is reported as “no observable changes”.

With `CC[C@H](C)[C@H](NC(=O)[C@H](CCCCN)NC(=O)[C@H](CC(N)=O)NC(=O)[C@H](Cc1c[nH]c2ccccc12)NC(=O)[C@H](CC(=O)O)NC(=O)[C@@H](NC(=O)[C@H](CCCCN)NC(=O)[C@@H](NC(=O)[C@H](CCCNC(=N)N)NC(=O)[C@H](C)NC(C)=O)[C@@H](C)O)[C@@H](C)CC)C(=O)N[C@@H](CC(C)C)C(=O)N[C@@H](CO)C(N)=O` [TRTKM1], the “ΔCp, exp” value on S100P [1] was −0.9 ± 0.1 kJ·mol^−1·K^−1; on S100A2 [4], −0.8 ± 0.1 kJ·mol^−1·K^−1. Further, the “S100B+Peptide KSV” value on S100B [2] (saturating S100B, 5 mM CaCl2) was determined as 2.4 ± 0.1 M⁻¹. Besides, the “S100A2+Peptide KSV” value on S100A2 [3] (5 mM CaCl2) was determined as 4.3 ± 0.2 M⁻¹.

Consider `CC[C@H](C)[C@H](NC(=O)[C@H](C)NC(=O)[C@H](CC(N)=O)NC(=O)[C@H](Cc1c[nH]c2ccccc12)NC(=O)[C@H](CC(=O)O)NC(=O)[C@@H](NC(=O)[C@H](CCCCN)NC(=O)[C@@H](NC(=O)[C@H](CCCNC(=N)N)NC(=O)[C@@H](NC(C)=O)[C@@H](C)O)[C@@H](C)O)[C@@H](C)CC)C(=O)N[C@@H](CC(C)C)C(=O)N[C@@H](CO)C(N)=O` [TRTKM9], for which the “ΔCp, exp” value at S100P [1] was −1.0 ± 0.1 kJ·mol^−1·K^−1; on S100A2 [4], −0.4 ± 0.1 kJ·mol^−1·K^−1. In addition, on S100B [2] (saturating S100B, 5 mM CaCl2), the “S100B+Peptide KSV” value was 7.2 ± 0.2 M⁻¹. Besides, on S100A2 [3] (5 mM CaCl2), the “S100A2+Peptide KSV” value turned out to be 6.1 ± 1.1 M⁻¹. The same molecule returned an equilibrium dissociation constant (Kd) at S100B [6] of 1.7 ± 0.1 µM. Also, the “changes” value at S100P [5] is “no observable changes”.
